“Also recorded” adds a separate entry of the source.
Assays:
PSMA = PSMA (Homo sapiens, UniProt Q04609); assay: Biosensing; format: binding
In short: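 Virus-PEDOT films, with ligand-displaying phage either unwrapped or wrapped with a chemically synthesized ligand wrapper, were exposed to a series of PSMA dimer concentrations. The read-out was relative impedance change (ΔR/Ro) versus frequency, with noise taken as the SD of five impedance measurements. Controls were films with control phage, ligand-free films, and films with wrapper alone; transferrin receptor served as a specificity target. Kd, Hill n and LOD came from Hill fits.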

PSMA dimer = assay: Phage-based ELISA, binding to PSMA dimer; settings: as shown in Figure 1
[1] = in previous studies, no reference given; cited from earlier work
PSMA monomer = assay: Phage-based ELISA, binding to PSMA monomer; settings: Figure 1, standard error (n = 3)

Chain of PSMA (Q04609 whole entry): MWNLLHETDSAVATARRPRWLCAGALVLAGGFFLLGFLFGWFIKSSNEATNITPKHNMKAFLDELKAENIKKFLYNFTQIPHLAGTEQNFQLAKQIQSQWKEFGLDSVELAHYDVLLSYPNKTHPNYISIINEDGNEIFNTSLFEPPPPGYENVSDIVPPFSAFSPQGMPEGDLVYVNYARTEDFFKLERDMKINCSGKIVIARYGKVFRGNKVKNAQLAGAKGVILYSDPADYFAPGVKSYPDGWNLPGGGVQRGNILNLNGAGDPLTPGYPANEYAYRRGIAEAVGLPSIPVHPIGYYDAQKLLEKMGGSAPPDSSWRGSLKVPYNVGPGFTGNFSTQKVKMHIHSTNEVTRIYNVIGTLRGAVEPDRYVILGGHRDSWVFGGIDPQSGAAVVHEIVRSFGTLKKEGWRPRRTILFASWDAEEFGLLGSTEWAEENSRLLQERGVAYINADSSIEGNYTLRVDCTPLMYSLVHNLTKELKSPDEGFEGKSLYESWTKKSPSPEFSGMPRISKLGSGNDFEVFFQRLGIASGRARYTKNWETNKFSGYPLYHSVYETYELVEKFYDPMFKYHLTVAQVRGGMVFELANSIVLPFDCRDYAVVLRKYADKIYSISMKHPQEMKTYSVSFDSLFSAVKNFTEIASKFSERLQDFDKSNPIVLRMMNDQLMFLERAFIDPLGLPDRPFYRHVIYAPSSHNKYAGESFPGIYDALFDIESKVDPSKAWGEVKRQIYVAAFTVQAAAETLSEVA

Row | Sequence | solubility in water [1] | binding to the PSMA monomer (ELISA) (PSMA monomer) | further results
1 | CALCEFLG [KCS-1] | – | – | binding to PSMA / change in impedance, negative controls (PSMA; EIS, PBF-Tween buffer, PEDOT films): no significant binding to PSMA; also recorded: negligible change in impedance caused by the wrapper
2 | CALCEFLG [compound 1] | limited solubility in water | – | apparent affinity for PSMA, peptide 1 versus peptide 2 (PSMA dimer): much lower apparent affinity for PSMA than peptide 2
3 | CALCEFLG [phage-1] | – | Neither phage-displayed ligand binds with significant affinity to the PSMA monomer | –
4 | SECVEVFQNSCDW [compound 2] | limited solubility in water | – | –
5 | SECVEVFQNSCDW [phage-2] | – | Neither phage-displayed ligand binds with significant affinity to the PSMA monomer | LOD (calculated) (PSMA; PBF, defined as 3x over background signal, calculated from line fits to the data in Figure 4F): 6 nM; cooperative binding (PSMA; from n-values obtained >1, Hill fit, PBF): can access cooperative binding
